We go through 18 compounds from ChEMBL document CHEMBL1221379, “Identification and hit-to-lead optimization of a novel class of CB1 antagonists” (Bioorg Med Chem Lett, 2010).

Data set [1] can be described thus: Metabolic stability in mouse liver microsome assessed as compound remaining after 0.5 hrs. The data set is classed as ADME. The following applies: liver microsomes, read-out: Stability. In short, it runs like this:
(§1)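 Human or mouse liver microsomes (300 nM cytochrome P450) in phosphate buffer pH 7.4 with 1 µM test compound and 1 mM NADPH. Incubated 30 min at 37 °C, stopped with acetonitrile, centrifuged, and analysed by LC/MS. Result given as % compound remaining at 0.5 h.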
In general terms: Liver microsomes are a subcellular fraction often used to study metabolism.

Data set [2] is described as follows: Metabolic stability in human liver microsome assessed as compound remaining after 0.5 hrs. The class given is ADME. The settings on record: liver microsomes, read-out: Stability. In short, it runs like this:
as §1

Data set [3] addresses Cannabinoid receptor 1 (Homo sapiens, UniProt P21554). As to the kind of experiment: Antagonist activity at human cannabinoid CB1 receptor expressed in CHO cells by luciferase reporter gene assay. For orientation: Reporter assays use an easily measured gene product as a stand-in for the process of interest.
Data set [4] can be described thus: Aqueous solubility of the compound. The class given is physicochemical. The settings on record: buffer. In short, it runs like this:
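Shake-flask method. 10 mM DMSO stock added to 0.05 M phosphate buffered saline pH 7.4, 2% DMSO final. Vortexed at 1500 rpm for 24 h at 21 °C, then vacuum-filtered. Filtrate assayed by HPLC with UV at 230 nm against a calibration from a 50 µM DMSO solution. Duplicate determinations, averaged.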

Data set [5] deals with Mus musculus. As to the kind of experiment: Inhibition of WIN-55212-2-induced hypothermia in mouse assessed as change in rectal temperature at 100 umol/kg sc administered 15 mins before WIN-55212-2 challenge measured after 60 mins. Also noted: scale not given: the % may be the effect or the level left.
Data set [6] concerns Mus musculus. The data set can be described thus: Inhibition of WIN-55212-2-induced hypothermia in sc dosed mouse assessed as change in rectal temperature administered 15 mins before WIN-55212-2 challenge measured after 60 mins. The settings on record: 1 h.
Data set [7] can be described thus: Volume of distribution at steady state in Wistar rat at 5 mg/kg, po and 1 mg/kg, iv. The data set is classed as ADME, organism-based. The following applies: in vivo, read-out: Vdss. In short, it runs like this: (§2)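 Male Wistar rats dosed 5 mpk po in 0.5% gelatin in 5% mannitol (aq), or 1 mpk iv in 20% N,N-dimethylacetamide in saline. AUC po taken over 0–7.5 h; clearance and half-life from iv dosing; oral bioavailability and Vss from po/iv pharmacokinetic parameters.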

The nature of data set [8]: AUC (0 to 7.5 hrs) in Wistar rat at 5 mg/kg, po. The class given is ADME, organism-based. Also noted: time < 7.5 hr, dose 5 mg/kg, route oral. The following applies: plasma. In short, it runs like this:
as §2

Data set [9] in a line: Clearance in Wistar rat at 1 mg/kg, iv. The class given is ADME, organism-based. Also noted: dose 1 mg/kg, route intravenous. The following applies: in vivo. In short, it runs like this: as §2
Data set [10] is described as follows: Oral bioavailability in Wistar rat at 5 mg/kg. The class given is ADME, organism-based. The settings on record: in vivo. In short, it runs like this:
as §2

Data set [11] has as its system Mus musculus. The data set can be described thus: Inhibition of WIN-55212-2-induced hypothermia in mouse assessed as change in rectal temperature at 30 umol/kg sc administered 15 mins before WIN-55212-2 challenge measured after 60 mins. Set-up: scale not given: the % may be the effect or the level left.
A short description of data set [12]: Half life in Wistar rat at 1 mg/kg, iv. The data set is classed as ADME, organism-based. Also noted: dose 1 mg/kg, route intravenous. The settings on record: in vivo. In short, it runs like this: as §2
For data set [13], the system named is Mus musculus. The data set can be described thus: Inhibition of WIN-55212-2-induced hypothermia in mouse assessed as change in rectal temperature at 0.3 umol/kg sc administered 15 mins before WIN-55212-2 challenge measured after 60 mins. Also noted: scale not given: the % may be the effect or the level left.
Data set [14] concerns Mus musculus. The data set can be described thus: Inhibition of WIN-55212-2-induced hypothermia in mouse assessed as change in rectal temperature at 0.1 umol/kg sc administered 15 mins before WIN-55212-2 challenge measured after 60 mins. Also noted: scale not given: the % may be the effect or the level left.
For data set [15], the system named is Mus musculus. The data set can be described thus: Inhibition of WIN-55212-2-induced hypothermia in mouse assessed as change in rectal temperature at 0.01 umol/kg sc administered 15 mins before WIN-55212-2 challenge measured after 60 mins. Set-up: scale not given: the % may be the effect or the level left.
Data set [16] has as its system Mus musculus. The data set can be described thus: Inhibition of WIN-55212-2-induced hypothermia in mouse assessed as change in rectal temperature at 1 umol/kg sc administered 15 mins before WIN-55212-2 challenge measured after 60 mins. Set-up: scale not given: the % may be the effect or the level left.
For data set [17], the system named is Mus musculus. As to the kind of experiment: Inhibition of WIN-55212-2-induced hypothermia in mouse assessed as change in rectal temperature at 3 umol/kg sc administered 15 mins before WIN-55212-2 challenge measured after 60 mins. Set-up: scale not given: the % may be the effect or the level left.
Data set [18] deals with Mus musculus. As to the kind of experiment: Inhibition of WIN-55212-2-induced hypothermia in mouse assessed as change in rectal temperature at 10 umol/kg sc administered 15 mins before WIN-55212-2 challenge measured after 60 mins. Set-up: scale not given: the % may be the effect or the level left.

The structures appear in SMILES notation. Converted amounts (≈) assume the structure as drawn.

Cannabinoid receptor 1, sequence (P21554 whole entry): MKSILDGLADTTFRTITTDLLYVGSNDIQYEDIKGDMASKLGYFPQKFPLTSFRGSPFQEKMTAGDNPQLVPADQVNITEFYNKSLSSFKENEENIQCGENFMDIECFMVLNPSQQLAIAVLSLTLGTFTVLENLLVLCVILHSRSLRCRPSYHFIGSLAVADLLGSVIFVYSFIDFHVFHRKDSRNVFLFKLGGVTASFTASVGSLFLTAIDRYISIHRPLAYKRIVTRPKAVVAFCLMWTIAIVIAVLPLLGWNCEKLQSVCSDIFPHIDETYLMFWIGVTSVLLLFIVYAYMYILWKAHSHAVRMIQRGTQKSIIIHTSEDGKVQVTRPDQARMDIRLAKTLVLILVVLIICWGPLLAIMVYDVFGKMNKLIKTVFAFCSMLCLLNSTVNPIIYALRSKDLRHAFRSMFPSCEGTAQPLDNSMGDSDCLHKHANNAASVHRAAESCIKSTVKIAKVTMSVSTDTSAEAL

With `COc1ccccc1-c1cccc(Cn2cnc3ccc(C(=O)NCc4cccc(F)c4)cc32)c1`, the remaining at 0.5 h was determined as 0% in data set [1] and 2% in data set [2]. In data set [3], 0.104 µM corresponded to half-maximal inhibition (IC50).
The corresponding values for `CC(C)(C)C(=O)Nc1ccc2ncn(Cc3cccc(-c4cccc5c4OCO5)c3)c2c1` are 2%, 35% and 0.064 µM.
Regarding `COc1cc(F)ccc1-c1cccc(Cn2cnc3ccc(NC(=O)C(C)(C)C)cc32)c1`, 0.269 µM corresponded to half-maximal inhibition in data set [3] (IC50).
On to `CC(C)(C)C(=O)Nc1ccc2ncn(Cc3cccc(-c4cccc5c4OCO5)n3)c2c1`, for which the remaining at 0.5 h came to 17% in [1] and 28% in data set [2]. In data set [3], inhibition was half-maximal at 0.021 µM (IC50).
The corresponding values for `COc1cc(F)ccc1-c1cccc(Cn2cnc3ccc(NC(=O)C(C)(C)C)cc32)n1` are 1%, 14% and 0.073 µM.
With `CC(C)(C)C(=O)Nc1ccc2ccn(Cc3cccc(-c4cccc5c4OCO5)c3)c2c1`, the solubility (usually the concentration that dissolves in the medium under given conditions) in data set [4] is less than 1 µg/mL. Also, the remaining at 0.5 h in data set [1] was found to be 65%; in data set [2], 72%. Besides, half-maximal inhibition in data set [3] (IC50) was put at 0.051 µM.
The corresponding values for `COc1cc(F)ccc1-c1cccc(Cn2ccc3ccc(NC(=O)C(C)(C)C)cc32)c1` are less than 1 µg/mL, 58%, 51% and 0.058 µM.
On the same counts, the results for `Cn1cc(Cc2cccc(-c3cccc4c3OCO4)c2)c2cc(NC(=O)C(C)(C)C)ccc21` are less than 1 µg/mL, 29%, 52% and 0.037 µM.
The corresponding values for `COc1cc(F)ccc1-c1cccc(Cc2cn(C)c3ccc(NC(=O)C(C)(C)C)cc23)c1` are less than 1 µg/mL, 72%, 70% and 0.045 µM.
As for `CC(C)(CO)C(=O)Nc1ccc2ccn(Cc3cccc(-c4cccc5c4OCO5)n3)c2c1`, the concentration in solution in [4] (solubility) came to 3.2 µg/mL (≈ 7.22 µM). Besides, the values for the remaining at 0.5 h in data set [1] and in data set [2] were 52% and 62%, respectively. Further, the IC50 (commonly the midpoint of a concentration-inhibition curve) in [3] worked out at 0.007 µM.
`COc1cc(F)ccc1-c1cccc(Cn2ccc3ccc(NC(=O)C(C)(C)CO)cc32)n1` registered a solubility in [4] of 11.7 µg/mL (≈ 26.1 µM). Also, the values for the remaining at 0.5 h in data set [1] and in data set [2] were 54% and 45%, respectively. Further, in [3], the IC50 was found to be 0.045 µM.
On the same counts, the results for `CC(C)(O)CC(=O)Nc1ccc2ccn(Cc3cccc(-c4cccc5c4OCO5)n3)c2c1` are less than 1 µg/mL, 53%, 51% and 0.003 µM.
On the same counts, the results for `COc1cc(F)ccc1-c1cccc(Cn2ccc3ccc(NC(=O)CC(C)(C)O)cc32)n1` are 17.9 µg/mL (≈ 40 µM), 44%, 35% and 0.023 µM.
The corresponding values for `Cn1cc(Cc2cccc(-c3cccc4c3OCO4)n2)c2cc(NC(=O)C(C)(C)CO)ccc21` are less than 1 µg/mL, 16%, 56% and 0.007 µM.
Turning to `COc1cc(F)ccc1-c1cccc(Cc2cn(C)c3ccc(NC(=O)C(C)(C)CO)cc23)n1`, in [4], the solubility is 2 µg/mL (≈ 4.33 µM). The remaining at 0.5 h in data set [1] came out at 5%; in [2] it was 47%. Further, inhibition in data set [3] was half-maximal at 0.027 µM (IC50).
The compound `Cn1cc(Cc2cccc(-c3cccc4c3OCO4)n2)c2cc(NC(=O)CC(C)(C)O)ccc21` yielded a solubility in [4] of 14.9 µg/mL (≈ 32.6 µM). Besides, the remaining at 0.5 h is 36% in data set [1] and 56% in [2]. Besides, the values for the Activity in [5] and in [11] were 92.5% and 46.8%, respectively. In data set [6], the ED50 – broadly, the dose at which the effect has come halfway, by size or by number of responders – was 30 µmol/kg. Moreover, the Vd in data set [7] was determined as 1.2 L/kg. Besides, in data set [8], the AUC(0-t) (in general, the area under the concentration-time curve up to a stated or last time point) at 7.5 h came out at 1290 ng·h/mL. The clearance (usually a measure of how efficiently the substance is removed, as volume per time) in [9] is 19 mL/min/kg. The bioavailability – broadly, dose-corrected exposure relative to a reference, in per cent – in data set [10] was 37%. Further, the half-life (usually the time in which the quantity being followed falls by half) in data set [12] is 1 h. In data set [3], this compound came in with an IC50 of 0.005 µM.
Regarding `COc1cc(F)ccc1-c1cccc(Cc2cn(C)c3ccc(NC(=O)CC(C)(C)O)cc23)n1`, the concentration in solution in data set [4] (solubility) came to 10.6 µg/mL (≈ 23 µM). The remaining at 0.5 h in data set [1] came out at 14%; in [2], 41%. In data set [3], this compound yielded an IC50 of 0.019 µM.
On to `Cc1c(C(=O)NN2CCCCC2)nn(-c2ccc(Cl)cc2Cl)c1-c1ccc(Cl)cc1` [RIMONABANT], for which the Activity in [13] is recorded as 14.7%; in data set [14] it was 13.8%; in data set [15], -0.2%; in data set [16], 60.2%; in data set [17], 116.7%; in data set [18] it was 113.4%. Besides, the Activity in data set [11] came to 100.4%. Besides, in [6], the ED50 worked out at 0.8 µmol/kg.
